# Assay results of several laboratories.
# Each line is one published result; the experiments were not run side by side.
# CSNK1A1: Casein kinase I isoform alpha (CSNK1A1, Homo sapiens, UniProt P48729)
# PLA2G6: 85/88 kDa calcium-independent phospholipase A2 (PLA2G6, Homo sapiens, UniProt O60733)
# SLC22A12: Solute carrier family 22 member 12 (SLC22A12, Homo sapiens, UniProt Q96S37)
# SLC22A2: Solute carrier family 22 member 2 (SLC22A2, Homo sapiens, UniProt O15244)
# HDAC10: Polyamine deacetylase HDAC10 (HDAC10, Homo sapiens, UniProt Q969S8)
# HDAC7: Histone deacetylase 7 (HDAC7, Homo sapiens, UniProt Q8WUI4)
target,effect on,mode,technique,cell line,notes,IC50 [nM],SMILES
CSNK1A1,enzyme activity,inhibitor,ADP detection,,,2400,Fc1ccc(-c2nn3cc(F)ccc3c2-c2ccncc2)cc1
PLA2G6,enzyme activity,inhibitor,,,,630,O=C(CCCCc1ccc(CO)cc1)C(F)(F)C(F)(F)F
CSNK1A1,enzyme activity,inhibitor,ADP detection,,,730,N#Cc1ccn2nc(-c3ccc(F)cc3)c(-c3ccncc3)c2c1
SLC22A12,transporter uptake,inhibitor,radiometric,,oocytes,245,CCc1oc2cc(F)c(F)cc2c1C(=O)c1cc(Br)c(O)c(Br)c1
CSNK1A1,enzyme activity,inhibitor,ADP detection,,,970,CCCc1ccn2c(-c3ccncc3)c(-c3ccc(F)cc3)nc2c1
"Epithelial discoidin domain-containing receptor 1 (DDR1, Homo sapiens, UniProt Q08345)",ligand displacement,,TR-FRET,,,110,COc1c(Cl)cccc1Nc1c(-c2ccncc2OC[C@@H]2COCCO2)[nH]c2c1C(=O)NCC2
SLC22A2,transporter uptake,inhibitor,radiometric,HEK293,,> 1000,CC(C)NC(=O)COc1cccc(-c2nc(Nc3ccc4[nH]ncc4c3)c3ccccc3n2)c1
HDAC10,enzyme activity,inhibitor,fluorescence,,,23,O=C(COc1ccc(C2CCC(=O)NC2=O)cc1)NCCCCCCN1CCc2c(c3ccccc3n2Cc2ccc(C(=O)NO)cc2)C1 (centres unmarked)
HDAC7,enzyme activity,inhibitor,,,,> 10000,COc1ccc(N(Cc2nc(-c3ccc(F)cc3)cs2)C(=O)CCCCCC(=O)NO)cc1
SLC22A2,transporter uptake,inhibitor,fluorescence,,,88.2,Cc1cc(N)c2ccccc2[n+]1CCCCCCCCCC[n+]1c(C)cc(N)c2ccccc21
CSNK1A1,enzyme activity,inhibitor,ADP detection,,,> 30000,c1ccc(-c2n[nH]cc2-c2ccncn2)nc1
"Kallikrein-1 (KLK1, Homo sapiens, UniProt P06870)",enzyme activity,inhibitor,,,,3900,CC(=O)N[C@@H](CC(C)C)C(=O)N[C@@H](CC(C)C)C(=O)N[C@H](C=O)CCCNC(=N)N
SLC22A12,transporter uptake,inhibitor,radiometric,,,4090,O=C(NS(=O)(=O)c1ccccc1)c1cc2ccccc2n1Cc1ccc(C2CC2)c2ccccc12
HDAC7,enzyme activity,inhibitor,,,,> 10000,COc1ccc(N(Cc2csc(-c3ccc(Br)cc3)n2)C(=O)CCCCCC(=O)NO)cc1
CSNK1A1,enzyme activity,inhibitor,ADP detection,,,3500,c1ccc(Cc2[nH]nc(-c3ccccn3)c2-c2ccnc3ccccc23)cc1
SLC22A12,transporter uptake,inhibitor,radiometric,,,12000,O=C(NS(=O)(=O)c1ccccc1)c1cc2ccccc2n1Cc1ccc(Br)c2ccccc12
CSNK1A1,enzyme activity,inhibitor,ADP detection,,,> 30000,c1ccc(-c2[nH]ccc2-c2ccnc3ccccc23)nc1
"Angiotensin-converting enzyme (Mus musculus, UniProt P09470)",enzyme activity,inhibitor,,,,88600,O=C(c1ccc(OCCN2CCCCC2)cc1)c1c(-c2ccc(O)cc2)sc2cc(O)ccc12
HDAC7,enzyme activity,inhibitor,,,,48,O=C(NO)c1ccc(Cn2cnc3c(Nc4ccc(Cl)cc4)ncnc32)cc1
SLC22A12,transporter uptake,inhibitor,radiometric,,,3020,O=C(O)/C=C/c1nccc2c3ccccc3n(Cc3ccc(Br)c4ccccc34)c12
HDAC10,enzyme activity,inhibitor,fluorescence,,,15,O=C1CCC(c2ccc(OCC(=O)OCCCCc3cn(CCCCCCN4CCc5c(c6ccccc6n5Cc5ccc(C(=O)NO)cc5)C4)nn3)cc2)C(=O)N1 (centres unmarked)
SLC22A12,transporter uptake,inhibitor,radiometric,,,5800,O=C(NS(=O)(=O)C1CC1)c1cc2ccccc2n1Cc1ccc(C2CC2)c2ccccc12
PLA2G6,enzyme activity,inhibitor,,,,352000,O=C(O)CCCCCCCC(=O)C(F)(F)F
CSNK1A1,enzyme activity,inhibitor,ADP detection,,,2900,c1ccc(-c2n[nH]cc2-c2ccncc2)nc1
HDAC10,enzyme activity,inhibitor,fluorescence,,,22,O=C(CNc1cccc2c1C(=O)N(C1CCC(=O)NC1=O)C2=O)NCCCCCCN1CCc2c(c3ccccc3n2Cc2ccc(C(=O)NO)cc2)C1 (centres unmarked)
CSNK1A1,enzyme activity,inhibitor,ADP detection,,,5500,Fc1ccc(-c2nn3cccc(F)c3c2-c2ccncc2)cc1
"Cannabinoid receptor 2 (CNR2, Homo sapiens, UniProt P34972)",cAMP,antagonist,,,,3780,NC(=O)c1nnn(Cc2cc(Cl)c(C(=O)c3ccc(Cl)cc3)c(Cl)c2)c1N
CSNK1A1,enzyme activity,inhibitor,ADP detection,,,910,Fc1ccc(-c2nc3cc(C4CC4)ccn3c2-c2ccncc2)cc1
CSNK1A1,enzyme activity,inhibitor,ADP detection,,,3400,c1coc(-c2n[nH]cc2-c2ccnc3ccccc23)c1
